Measurements from ChEMBL document CHEMBL3875151, “Design, synthesis, biological evaluation and molecular docking study on peptidomimetic analogues of XK469” (Eur J Med Chem, 2016).
Active and inactive are the calls of the source. No cut-off for these calls is given here.

Tests used:
[1] = Antiproliferative activity against human K562 cells after 48 hrs by MTT assay; type: functional, cell-based; details: K562, 48 h
Procedure, shortened: (§1)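 Cells kept in RPMI-1640 with 10% heat-inactivated FBS, 37°C, 5% CO2. 10^4 cells/well seeded, compounds (dissolved in DMSO or PBS, diluted in medium) added after 4 h at final 200, 150, 100, 50 and 10 μM for 48 h. MTT then 4 h, formazan dissolved in DMSO, OD 570 nm. Growth inhibition vs medium control; IC50 from inhibition ratios; three independent experiments in triplicate.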

[2] = Antiproliferative activity against human MCF7 cells after 48 hrs by MTT assay; type: functional, cell-based; details: MCF7, 48 h; procedure, shortened: as §1
[3] = Antiproliferative activity against human HeLa cells after 48 hrs by MTT assay; type: functional, cell-based; procedure, shortened: as §1
[4] = Anti-metastatic activity against H22 cells xenografted in Balb/c mouse assessed as lung weight at 10 mg/kg/day, ig administered 6 days per week for two consecutive weeks measured on day 12 post last dose (reference value: 0.287 +/- 0.117 g); type: functional
[5] = Anti-metastatic activity against H22 cells xenografted in Balb/c mouse assessed as inhibition of metastasized nodes on lung surface at 10 mg/kg/day, ig administered 6 days per week for two consecutive weeks measured on day 13 post dose by microscopic method relative to control; type: functional; details: po
Procedure, shortened: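 BALB/c mice (18~22 g, both sexes) injected via tail vein with 6 × 10^6 H22 ascites cells. After 24 h, randomized into groups of 10. Compounds given intragastrically at 10 mg/kg in 0.5% CMC-Na (2 mg/ml), vehicle to controls. Lung-surface metastatic nodes counted under microscope; inhibition rate from mean node counts vs vehicle group.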

[6] = target: DNA topoisomerase 2-alpha (Homo sapiens) (UniProt P11388); assay: Inhibition of human topoisomerase-2 alpha-mediated kinetoplast DNA decatenation at 3.15 to 200 uM after 15 mins by ethidium bromide staining based agarose gel electrophoresis relative to etoposide
Sequence of DNA topoisomerase 2-alpha (Homo sapiens) (P11388 whole entry): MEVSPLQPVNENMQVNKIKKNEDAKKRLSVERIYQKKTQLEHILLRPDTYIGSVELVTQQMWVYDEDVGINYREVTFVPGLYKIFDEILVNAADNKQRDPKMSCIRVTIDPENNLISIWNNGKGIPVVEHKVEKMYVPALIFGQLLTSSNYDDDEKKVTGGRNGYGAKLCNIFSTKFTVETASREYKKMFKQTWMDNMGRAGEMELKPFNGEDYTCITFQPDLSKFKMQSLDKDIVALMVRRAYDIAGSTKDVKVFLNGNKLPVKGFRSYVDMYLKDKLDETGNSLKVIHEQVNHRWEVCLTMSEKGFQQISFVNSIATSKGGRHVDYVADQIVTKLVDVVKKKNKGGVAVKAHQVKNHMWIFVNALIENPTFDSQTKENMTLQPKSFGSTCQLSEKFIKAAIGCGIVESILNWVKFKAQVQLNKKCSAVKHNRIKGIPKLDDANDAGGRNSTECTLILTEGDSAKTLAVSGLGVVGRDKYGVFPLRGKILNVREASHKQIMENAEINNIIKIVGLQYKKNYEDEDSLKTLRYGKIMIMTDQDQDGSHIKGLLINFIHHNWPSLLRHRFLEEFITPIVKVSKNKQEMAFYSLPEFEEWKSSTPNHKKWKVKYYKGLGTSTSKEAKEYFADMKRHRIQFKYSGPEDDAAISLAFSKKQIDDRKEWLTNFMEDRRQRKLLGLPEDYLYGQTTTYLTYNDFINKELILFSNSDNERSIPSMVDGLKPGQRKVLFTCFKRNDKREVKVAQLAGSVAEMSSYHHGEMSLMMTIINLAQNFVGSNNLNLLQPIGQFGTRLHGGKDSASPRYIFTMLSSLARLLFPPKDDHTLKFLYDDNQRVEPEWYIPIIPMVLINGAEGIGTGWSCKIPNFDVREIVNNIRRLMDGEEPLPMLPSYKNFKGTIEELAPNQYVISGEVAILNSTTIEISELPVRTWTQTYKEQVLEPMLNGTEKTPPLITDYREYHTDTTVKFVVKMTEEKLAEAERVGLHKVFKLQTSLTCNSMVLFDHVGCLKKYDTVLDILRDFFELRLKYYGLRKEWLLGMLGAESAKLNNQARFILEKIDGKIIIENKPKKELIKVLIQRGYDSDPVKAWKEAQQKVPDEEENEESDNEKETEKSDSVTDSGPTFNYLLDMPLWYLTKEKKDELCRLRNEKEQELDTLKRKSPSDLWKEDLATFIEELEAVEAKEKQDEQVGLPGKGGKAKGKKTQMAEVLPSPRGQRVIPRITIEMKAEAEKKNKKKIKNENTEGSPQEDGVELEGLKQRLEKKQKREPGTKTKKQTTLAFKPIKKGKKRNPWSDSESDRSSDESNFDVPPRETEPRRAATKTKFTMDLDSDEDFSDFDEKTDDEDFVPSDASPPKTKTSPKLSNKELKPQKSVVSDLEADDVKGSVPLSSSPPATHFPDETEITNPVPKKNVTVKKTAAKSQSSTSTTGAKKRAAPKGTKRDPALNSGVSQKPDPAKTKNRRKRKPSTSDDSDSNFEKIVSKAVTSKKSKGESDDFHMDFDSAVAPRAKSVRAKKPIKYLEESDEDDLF
Procedure, shortened: (§2)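 Human topo IIα (0.5 units) with 20 µg/mL kDNA in 50 mM Tris-HCl pH 8.0, 0.5 mM DTT, 10 mM MgCl2, 2 mM ATP. Compounds at 3.15, 12.5, 50 and 200 µM, 15 min at 37°C; stopped with SDS/glycerol. Products run on 1% agarose, 50 V, 50 min, ethidium bromide-stained, viewed under UV. Controls without enzyme and without inhibitor; etoposide reference.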

Mus musculus [7] = assay: Toxicity in Balb/c mouse xenografted with […] cells assessed as body weight at 10 mg/kg/day, ig administered 6 days per week for two consecutive weeks (reference value: 20.17 +/- 3.66 g); type: organism-based; details: in vivo, po, 144 h
[8] = target: DNA topoisomerase 2-alpha (Homo sapiens) (UniProt P11388); assay: Inhibition of human topoisomerase-2 alpha-mediated kinetoplast DNA decatenation at 3.15 to 200 uM after 15 mins by ethidium bromide staining based agarose gel electrophoresis; procedure, shortened: as §2
Mus musculus [9] = assay: Toxicity in Balb/c mouse xenografted with […] cells assessed as mouse survival at 10 mg/kg/day, ig administered 6 days per week for two consecutive weeks; type: organism-based; details: in vivo, po, 144 h
Procedure, shortened: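 H22 hepatocarcinoma ascites from BALB/c donor mice was diluted 1:4 in saline (3 × 10^7 cells/ml), and 0.2 mL (6 × 10^6 cells) was injected via tail vein into BALB/c mice weighing 18~22 g. After 24 h, mice were weighed and randomised into 7 groups of 10, half of each sex. Compound was given intragastrically at 2 mg/ml in 0.5% CMC-Na, with vehicle controls. Surviving animals were counted against the original number per group.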

[10] = Antiproliferative activity against human NCI60 cells after 48 hrs by SRB assay; type: functional, cell-based; details: NCI60, 48 h
[11] = target: DNA topoisomerase 2-alpha (Homo sapiens) (UniProt P11388); assay: Inhibition of human topoisomerase-2 alpha-mediated kinetoplast DNA decatenation after 15 mins by ethidium bromide staining based agarose gel electrophoresis; procedure, shortened: as §2

SMILES | IC50 [1] [µM] | IC50 [2] [µM] | IC50 [3] [µM] | other results
CCCCCCCCCCCCNc1nc2ccccc2nc1Oc1ccc(C(=O)N[C@@H](C)C(=O)OC)cc1 | 26.7 | 33.8 | 28.5 | –
CCCCCCCCCCCCNc1nc2ccccc2nc1Oc1ccc(C(=O)N[C@@H](Cc2ccccc2)C(=O)O)cc1 | 7.37 | 6.79 | 9.19 | Activity [4]: 0.197 g; inhibition in vivo at 10 mg/kg/day [5]: 33.7%; fold change (FC) [6]: 4; Activity (Mus musculus [7]): 20.85 g; inhibition [8]: Active
CC[C@@H](C)[C@H](NC(=O)c1ccc(Oc2nc3ccccc3nc2NC(C)(C)C)cc1)C(=O)O | 18.3 | 11.3 | 13.4 | Activity [4]: 0.211 g; Activity (Mus musculus [9]): Non-Toxic; inhibition in vivo at 10 mg/kg/day [5]: 27.6%; Activity (Mus musculus [7]): 21.84 g
COC(=O)[C@H](Cc1ccccc1)NC(=O)c1ccc(Oc2nc3cc(Cl)ccc3nc2C)cc1 | 27.5 | 25.5 | 28.8 | –
Cc1nc2cc(Cl)ccc2nc1Oc1ccc(C(=O)N[C@@H](C)C(=O)O)cc1 | 20.9 | 19.4 | 30 | –
Cc1nc2ccc(Cl)cc2nc1Oc1ccc(C(=O)N[C@@H](CC(C)C)C(=O)O)cc1 | 14.5 | 15.1 | 16.4 | Activity [4]: 0.254 g; Activity (Mus musculus [9]): Non-Toxic; inhibition in vivo at 10 mg/kg/day [5]: 14.8%; Activity (Mus musculus [7]): 23.25 g
COC(=O)[C@H](CC(C)C)NC(=O)c1ccc(Oc2nc3ccccc3nc2C)cc1 | 22.6 | 25.5 | 21.6 | –
C[C@@H](Oc1ccc(Oc2cnc3ccc(Cl)cc3n2)cc1)C(=O)O [R(+)XK469] | – | – | – | IC50 [10]: 70 µM
COC(=O)[C@H](CC(C)C)NC(=O)c1ccc(Oc2nc3cc(Cl)ccc3nc2C)cc1 | 22 | 19.1 | 18.6 | –
CCCCCCCCCCCCNc1nc2ccccc2nc1Oc1ccc(C(=O)N[C@H](C(=O)OC)[C@H](C)CC)cc1 | 30.8 | 43.3 | 40.3 | –
CC[C@@H](C)[C@H](NC(=O)c1ccc(Oc2nc3ccccc3nc2C)cc1)C(=O)OC | 38.3 | 36.1 | > 50 | –
COC(=O)[C@H](Cc1ccccc1)NC(=O)c1ccc(Oc2nc3ccccc3nc2NC(C)(C)C)cc1 | 10.3 | > 50 | > 50 | –
CC(C)C[C@H](NC(=O)c1ccc(Oc2nc3ccccc3nc2NC(C)(C)C)cc1)C(=O)O | 42.3 | 40.3 | 39.2 | –
COC(=O)[C@H](C)NC(=O)c1ccc(Oc2nc3ccc(Cl)cc3nc2C)cc1 | 26 | 33.8 | 42.5 | –
COC(=O)[C@H](CC(C)C)NC(=O)c1ccc(Oc2nc3ccc(Cl)cc3nc2C)cc1 | 32.6 | 22.8 | 37.6 | –
Cc1nc2ccc(Cl)cc2nc1Oc1ccc(C(=O)N[C@@H](Cc2ccccc2)C(=O)O)cc1 | 21.5 | 20.2 | 20.2 | –
CC(C)(C)Nc1nc2ccccc2nc1Oc1ccc(C(=O)N[C@@H](Cc2ccccc2)C(=O)O)cc1 | 15.2 | 25.3 | 20.5 | –

SMILES | IC50 [1] [µM] | IC50 [2] [µM] | IC50 [3] [µM] | other results
COC(=O)[C@H](CC(C)C)NC(=O)c1ccc(Oc2nc3ccccc3nc2NC(C)(C)C)cc1 | > 50 | > 50 | > 50 | –
COC(=O)[C@H](C)NC(=O)c1ccc(Oc2nc3ccccc3nc2NC(C)(C)C)cc1 | 42.2 | 38.4 | 55.2 | –
CC[C@@H](C)[C@H](NC(=O)c1ccc(Oc2nc3ccccc3nc2NC(C)(C)C)cc1)C(=O)OC | 38.7 | 33.4 | 31.9 | –
CCCCCCCCCCCCNc1nc2ccccc2nc1Oc1ccc(C(=O)N[C@H](C(=O)O)[C@H](C)CC)cc1 | 21.5 | 30.4 | 35.5 | –
CC[C@@H](C)[C@H](NC(=O)c1ccc(Oc2nc3ccccc3nc2C)cc1)C(=O)O | 30.5 | 35.7 | 33.2 | –
COc1cccc2c1C(=O)c1c(O)c3c(c(O)c1C2=O)C[C@@](O)(C(=O)CO)C[C@@H]3O[C@H]1C[C@H](N)[C@H](O)[C@H](C)O1 [DOXORUBICIN] | 13.5 | – | 11.5 | Activity [4]: 0.217 g; inhibition in vivo at 10 mg/kg/day [5]: 59.9%; Activity (Mus musculus [7]): 23.32 g
COC(=O)[C@H](C)NC(=O)c1ccc(Oc2nc3ccccc3nc2C)cc1 | 45.5 | 38.4 | 32.2 | –
Cc1nc2ccccc2nc1Oc1ccc(C(=O)N[C@@H](CC(C)C)C(=O)O)cc1 | 19.5 | 14.7 | 17.3 | Activity [4]: 0.238 g; Activity (Mus musculus [9]): Non-Toxic; inhibition in vivo at 10 mg/kg/day [5]: 11%; Activity (Mus musculus [7]): 22.46 g
Cc1nc2cc(Cl)ccc2nc1Oc1ccc(C(=O)N[C@@H](CC(C)C)C(=O)O)cc1 | 21.3 | 17.4 | 25 | –
COC(=O)CNC(=O)c1ccc(Oc2nc3ccccc3nc2NC(C)(C)C)cc1 | > 50 | > 50 | > 50 | –
COc1cc([C@@H]2c3cc4c(cc3[C@@H](O[C@@H]3O[C@@H]5CO[C@@H](C)O[C@H]5[C@H](O)[C@H]3O)[C@H]3COC(=O)[C@H]23)OCO4)cc(OC)c1O | – | – | – | inhibition [8]: Active
C[C@H](NC(=O)c1ccc(Oc2nc3ccccc3nc2NC(C)(C)C)cc1)C(=O)O | 26.4 | 29.4 | 23.4 | –
CC(C)(C)Nc1nc2ccccc2nc1Oc1ccc(C(=O)NCC(=O)O)cc1 | > 50 | > 50 | > 50 | –
CCCCCCCCCCCCNc1nc2ccccc2nc1Oc1ccc(C(=O)N[C@@H](C)C(=O)O)cc1 | 3.28 | 4.11 | 6.24 | Activity [4]: 0.23 g; inhibition in vivo at 10 mg/kg/day [5]: 42.5%; inhibition [11]: Dose-dependent effect; Activity (Mus musculus [7]): 24.62 g
CCCCCCCCCCCCNc1nc2ccccc2nc1Oc1ccc(C(=O)N[C@@H](Cc2ccccc2)C(=O)OC)cc1 | 30.5 | 33.4 | 34.4 | –
Cc1nc2ccccc2nc1Oc1ccc(C(=O)N[C@@H](C)C(=O)O)cc1 | 28.1 | 25.6 | 22.3 | –
